Shown are actives, neighbours in structure and some others; about 3.7% of the full set was active somewhere.
MT stabilizer – stabilizes microtubules in HeLa cells; HeLa tubulin immunostaining HCS, 24 h; share of cells brighter than vehicle mean+2SD; % tubulin-high responders, % at 10 µM; 200,000 tested, 0.83% active;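 active = plate Z-score above 3 for both tubulin-high and condensed-nucleus cell shares, with cell loss under 80%, at 10 µM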;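 also: anti alpha tubulin signal scored within the nucleus-defined area of each cell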
Cl transport mod – KCC2 (human) Cl- transport modulation | KCC2 cells, thallium flux FluoZin-2 fluorescence | B-score of Tl+ flux slope (higher = more flux/activation; lower = inhibition) at 10 µM | 190,000 tested, 2.2% active | AID 1456;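 active = thallium flux slope and its plate-corrected score both differing from the plate sample mean at a set confidence after two filtering rounds, in either direction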;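 also: slope of fluorescence scaled to starting intensity during 10 to 20 s after thallium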
ROMK mod – human ROMK K+ channel modulation, primary screen | P48048 | Tet-inducible ROMK, thallium flux fluorescence; actives lie on both sides | B-score at 10 µM | 130,000 tested, 2% active;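 active = signal ratio slope over the read window, or its plate-corrected B-score, at least 3 SD from the plate mean, either direction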;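 also: B-score of the F/F0 ratio slope over 7 to 12 s after thallium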
b-catenin transl – alters nuclear translocation of beta-catenin in HeLa cells; nuclear translocation activity, % at 5 µM; AID 1665; 190,000 tested, 0.3% active; immunofluorescence imaging;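 active = nuclear translocation activity above 50% at 5 µM, with a well cell count of 50 or more; inconclusive = wells under 50 cells across six images, flagged as toxic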;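 also: per-cell ratio of nuclear to cytoplasmic median beta-catenin stain intensity; plate controls were DMSO negative control for no effect and GSK-3 inhibitor IX positive control for full effect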
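Test system: human HeLa cell line; Doses: 5 µM primary, 0.02–20 µM confirmation; Incubation: 24 h compound exposure, 37°C; Detection: beta-catenin immunofluorescence imaging with DAPI; Read-out: beta-catenin nuclear/cytoplasmic ratio, % activation.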
Redox H2O2 prof – compounds producing H2O2 with reducing agent – biochemical, NIH compound library profiling, artefact control for MLSCN library redox annotation, primary screen; DTT-dependent redox cycling H2O2, phenol red/HRP absorbance; 100% = 100 µM peroxide control, 0% = buffer; 200,000 tested, 0.03% active; activation, % at 10 µM;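 active = activation of at least 50% relative to the plate's high and low controls in the primary single-dose screen; inactive = activation below 50%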;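 also: compound incubated with DTT at 0.8 mM final as the reducing agent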
KCC2 sec1 – KCC2 (human) modulation, secondary assay; shares compounds with Cl transport mod; HEK293-KCC2, thallium flux, FluoZin2 fluorescence; stronger effect = higher value; normalised thallium flux (F/F0 slope) at 10 µM; 3,700 tested, 15% active;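 active = thallium flux slope above the same plate's solvent-only control mean plus 3 SD; inconclusive = the two replicate wells disagree; inactive = no significant difference from solvent-only control wells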
KCC2 bumet counter – bumetanide-insensitive thallium flux in KCC2 cells with ouabain, counter-screen. shares compounds with Cl transport mod. HEK293-KCC2 + bumetanide/ouabain, thallium flux FluoZin2; stronger effect = higher value. normalized thallium flux at 10 µM. 3,700 tested, 49% active;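 active = thallium entry rate above the same plate's blocked-transporter control wells by more than 3 SD; inconclusive = the two repeat wells disagree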;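 also: raw slope of fluorescence over initial fluorescence between 10 and 20 s after thallium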
KCC2 secondary2 – KCC2 (human) modulation, second secondary assay. shares compounds with Cl transport mod. HEK293-KCC2, thallium flux FluoZin2 fluorescence; actives lie on both sides; F/F0 rise rate, 10–20 s post-thallium. normalized thallium flux at 10 µM. 3,700 tested, 23% active. AID 1715;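 active = thallium flux slope more than 3 SD above or below the plate's solvent-only control mean, mostly below; inconclusive = the two repeat wells disagreed; inactive = no significant shift from solvent-only controls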;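 also: raw slope with 0.1% DMSO as baseline and bumetanide as block control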
HEK counter1 – parental HEK flux effect, counter-screen. thallium flux rate (normalised fluorescence) at 10 µM. 3,700 tested, 46% active. HEK293 parental cells, thallium flux FluoZin2, ouabain; baseline-ratio fluorescence slope, 10–20 s after thallium. shares compounds with Cl transport mod;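 active = thallium flux rate significantly above the same plate's solvent-only control wells, beyond their mean plus 3 SD; inconclusive = the two replicate wells gave conflicting results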
KCC2 retest ouab – confirmation of human KCC2 modulators with ouabain; AID 1717; 3,700 tested, 48% active; raw Tl+ flux slope (below DMSO = inhibition, above = activation) at 10 µM; HEK293-KCC2, thallium flux FluoZin2 fluorescence; bidirectional: low = inhibitor, high = activator; shares compounds with Cl transport mod;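 active = thallium flux slope beyond 3 SD from same-plate DMSO control mean in most replicates, usually higher, sometimes lower; inconclusive = repeat tests gave conflicting results; inactive = no significant difference from controls in most replicates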;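 also: slope of initial-normalized fluorescence between seconds 10 and 20 after thallium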
HEK counter2 – counter-screen for KCC2 modulators: effect in parental HEK293 cells | shares compounds with Cl transport mod | thallium flux FluoZin-2 fluorescence slope | 3,700 tested, 33% active | AID 1718 | thallium flux slope at 10 µM;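 active = thallium flux slope above the same plate's solvent-control mean plus 3 SD in both duplicate wells; inconclusive = duplicate wells that disagreed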;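 also: run without ouabain in cells lacking the KCC2 cotransporter; slope of fluorescence scaled to its starting value between 10 and 20 s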
Starred values were filed as active, the others as inactive; u = inconclusive; x = not tested or not shown.

SMILES	MT stabilizer	Cl transport mod	ROMK mod	b-catenin transl	Redox H2O2 prof	KCC2 sec1	KCC2 bumet counter	KCC2 secondary2	HEK counter1	KCC2 retest ouab	HEK counter2
Cc1ccc(-c2cc(-c3ccccc3)[nH]c(=S)c2C#N)cc1	1	x	x	-1	2	x	x	x	x	x	x
Cc1ccc(NC(=S)NC(=O)c2ccc(Br)o2)c(C)c1	9	55*	1.3	-1	-2	0.021*	0.13*	0.044*	0.069*	0.11*	0.018*
O=C1CC(c2cccnc2)c2cc3c(cc2N1)OCO3 (configuration not stated)	4	0.76	x	-2	-1	x	x	x	x	x	x
COCCNc1nc2nonc2nc1N(C)Cc1cccc2cnccc12	1	-3.1*	x	0	0	0.0066	0.0049	0.028	0.0079	u	0.011
CCOC(=O)N1CCN(C(=O)CN(Cc2ccccc2)S(C)(=O)=O)CC1	6	0.44	0.78	1	-2	x	x	x	x	x	x
CC(=O)NN1C(=O)/C(=C/c2ccc(Br)o2)SC1=S	4	-1.2	x	x	0	x	x	x	x	x	x
CN(C)C(=O)c1snnc1-c1ccccc1	4	0.97	x	-9	-2	x	x	x	x	x	x
Cn1c(CSCc2ccccc2)nnc1SCC(=O)Nc1nccs1	2	6.2*	-0.86	2	1	0.0058	0.004	0.028	0.0067	0.017	0.0093
COc1cccc(NCc2cc(=O)oc3cc(-c4ccccc4)c(O)cc23)c1	6	0.68	x	-4	0	x	x	x	x	x	x
N#CC1=C(N)N=C(SCc2ccccc2)C(C(N)=O)C12CCCCC2 (configuration not stated)	3	-5.5*	x	-1	-4	0.007	0.0094*	u	0.0076	0.014*	0.01
Nn1c(SC/C=C/c2ccccc2)nnc1-c1ccncc1	3	-0.29	-0.36	-2	1	x	x	x	x	x	x
c1ccc(CNc2c3c(nc4ncnn24)CCC3)cc1	x	x	x	3	x	x	x	x	x	x	x
O=C(Nc1ccccc1C(=O)N/N=C/c1ccco1)c1ccc(Cl)cc1	4	11*	x	-1	-1	0.0075	0.037*	0.034	0.014*	0.029*	0.015*
Fc1ccc(COc2ccc3ccccc3c2CNc2nn[nH]n2)cc1	4	-4.6*	-0.087	9	0	0.0061	0.0046	0.021*	u	0.0092*	u
CCOC(=O)c1sc(-c2ccc(C)cc2)c(C#N)c1C	4	5.3*	-0.12	-1	0	0.0095	0.0057	0.031	0.0073	0.02	0.01
C=CCn1c(-c2cccc(OC)c2OC)n[nH]c1=S	2	-0.56	1.9	-5	-1	x	x	x	x	x	x
O=c1c2cc3c(cc2[nH]c(=S)n1Cc1ccco1)OCO3	1	6.5*	x	3	-1	u	0.027*	0.028	0.012*	u	0.01*
O=C(Nc1c(C(=O)Nc2ccccc2)cnn1-c1ccccc1)c1ccco1	1	x	0.037	-7	0	x	x	x	x	x	x
O=C(NC(=S)Nc1ccc2c(c1)OCCO2)c1ccccc1F	3	25*	-0.49	0	0	0.0074	0.039*	0.042*	0.021*	0.038*	0.026*
COc1ccc(S(=O)(=O)Nc2ccc(-n3cccc3)cc2)cc1	8	0.1	1.3	1	-2	x	x	x	x	x	x
O=C(Nc1ccccc1C(=O)N/N=C/c1ccco1)c1ccc(F)cc1	3	17*	0.064	4	-1	0.016*	0.064*	0.035	0.023*	u	0.012*
CCOC(=O)Cn1c(=S)[nH]c2c(oc3ccc(Cl)cc32)c1=O	1	x	-0.068	0	0	0.022*	0.041*	0.033	0.02*	0.04*	0.014*
COc1cc(-n2nc(C)c3c2OC(N)=C(C#N)C3c2ccccc2)c(Cl)c(Br)c1O (configuration not stated)	2	-2.6*	x	6	3	0.0063	0.0028*	0.027*	0.0059*	0.014*	u
O=C(NNC1=C(C(=O)C(F)(F)F)CCC1)c1ccc(Br)cc1	2	11*	2	-6	-1	0.0096	0.024*	0.031	0.015*	u	0.012*
O=C(N/N=C/c1ccccn1)c1cc(-c2ccc(Br)cc2)nc2ccccc12	x	9.4*	x	0	x	0.011	0.025*	0.035	u	u	u
SMILES	MT stabilizer	Cl transport mod	ROMK mod	b-catenin transl	Redox H2O2 prof	KCC2 sec1	KCC2 bumet counter	KCC2 secondary2	HEK counter1	KCC2 retest ouab	HEK counter2
Cc1cc(=O)[nH]c(SCC(=O)Nc2ccc(Br)cc2)c1C#N	2	-2.9*	-0.69	x	0	0.0058	0.0037	0.023*	0.006*	0.015*	u
O=C(NC1CC1)c1ccc2c(Cl)c3c(nc2c1)CCCC3	2	-0.37	x	2	0	x	x	x	x	x	x
COc1ccccc1OCCOCCOc1c(C)cc(C)cc1Br	2	-5.4*	x	0	-1	0.015	0.0045	0.028	0.007	0.015	0.011
Cc1ccsc1C(=O)OCc1nc2ccccc2c(=O)[nH]1	2	x	0.051	2	0	0.0099	0.0071	0.035	0.0079	0.02	u
COc1ccc(OC)c(-c2cc(C(=O)Nc3c(C)nn(Cc4ccccc4)c3C)no2)c1	5	x	-2.4	-1	0	x	x	x	x	x	x
S=c1[nH]nc(Cc2c[nH]c3ccccc23)o1	3	-5.5*	x	-2	0	0.0083	0.0057	0.023*	0.0068	0.011*	0.0094
COC(=O)c1sccc1NC(=S)N1CCC(C)CC1	2	x	-0.24	-1	0	0.0081	0.0049	0.027	0.0074	0.018	0.0096
Cc1cccc(C)c1Nc1nnc(SCC(=O)NC(=O)c2cccn2C)s1	2	-4.7*	-0.057	0	0	0.0071	0.0048	0.028	0.0047*	0.014*	0.0082
O=C(CSc1nnc(Cc2ccccc2)o1)Nc1ccccc1	3	x	-1.3	1	0	x	x	x	x	x	x
Cc1onc(-c2c(F)cccc2Cl)c1C(=O)NCc1ccccn1	3	-4.9*	x	0	0	u	u	u	0.0079	0.023	0.011
